Cneo AK release: causes C. neoformans cell lysis | adenylate kinase release luminescence, 4 h; normalised: neutral wells 0, clomiphene wells 100 | lysis activity, % at 15 µM | actives 0.2% (n = 360,000) | AID 651654;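 active means mean lysis activity across replicates of at least 80%, whatever share of replicates individually reach that level; inactive means mean lysis activity below 80%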
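Material: C. neoformans cells | Amount: Yeast cell density of 5 × 10^6 cells/mL | Medium: Fresh YPD growth medium | Dosing: Single dose | Times: Static 4 h at 37 °C with compound, 1 h detection | Detection: AK luminescence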
ERAP1 inh: ERAP1 (human) enzyme inhibition. Q9NZ08. recombinant ERAP1, Leu-AMC fluorescence, 60 min. inhibition, % at 10.7 µM. actives 0.15% (n = 340,000);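 active means mean replicate inhibition of at least 30%, or all replicates individually reaching that 30% level; inactive means mean below 30% and not every replicate reaching it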;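 further: 0% = neutral control wells and 100% = L-leucinethiol positive control wells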
HIV Env fusion: blocks HIV Env-driven cell-cell fusion; HeLa-JRFL Env/CEM21 cell fusion, luciferase; inhibition, % at 12.3 µM; actives 1.1% (n = 360,000); AID 651610;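 active means mean replicate inhibition score of at least 50 and every replicate individually at or above 50; inconclusive means only one of the two criteria met; inactive means mean below 50 and not all replicates reaching 50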;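 further: 0% = plate neutral controls and 100% = maraviroc near 300 nM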
esBAF inh: inhibitors of esBAF chromatin remodeling in mouse ES cells | reporter increase, % at 12.5 µM | Bmi1-luciferase knock-in reporter, 24 h; 100% = twice the neutral-well signal | actives 2% (n = 350,000); in the data active means activation above about 40%; inconclusive means no clear call, values can overlap the other calls;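 further: 0% = median of the plate's neutral control wells and 100% = double that signal; a rise in the Bmi1 reporter signal indicates esBAF inhibition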
Wnt bcat act: activators of Wnt/beta-catenin signaling; Wnt/beta-catenin reporter cell assay, activator, plate reader; activation, % at 9.35 µM; actives 1.2% (n = 300,000); in the data active means activation above about 30%, passing the limit was not always enough; inconclusive means no clear call, values can overlap the other calls;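 further: 0% = neutral control wells and 100% = positive control wells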
MITF TRPM1 HTS: increases MITF-driven TRPM1 promoter luciferase signal; activation, % at 12.5 µM; AID 588334; SK-MEL-5 TRPM1-promoter luciferase, 24 h; % of positive control, neutral wells = 0; actives 0.75% (n = 300,000);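 active means mean activation of at least 80% with every replicate also reaching 80%; inconclusive means mean reaches 80% but some replicate falls short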;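 further: 0% = neutral control wells and 100% = parthenolide positive control wells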
The depositor's hits bear a star; i = inactive; u = inconclusive; x = not tested or not shown; [ ] = remark or other dose. In the library only some 3.5% were active in any assay of this set; here they are far more common.

SMILES | Cneo AK release | ERAP1 inh | HIV Env fusion | esBAF inh | Wnt bcat act | MITF TRPM1 HTS
COc1ccccc1C(=O)O/N=C(\N)c1ccccc1Cl | -1 | 3 | -90 | x | 70* | 41
C=CCn1c(SCC(=O)Nc2ccccc2OC)nc2c([nH]c3ccccc32)c1=O | 1 | 4 | 63* | x | 0 | -47
COc1ccc2c3c([nH]c2c1)[C@@H](CO)N(C(=O)c1ccccc1)CC31CCN(C(=O)CC2CC2)CC1 | x | 1 | x | x | x | x
COc1ccc(-c2c(-c3cc(OC)c(OC)c(OC)c3)noc2C)cn1 | 1 | x | x | -48 | x | x
C[C@@H]1CN([C@H](C)CO)C(=O)c2cc(NC(=O)Nc3ccc(F)cc3)ccc2O[C@@H]1CN(C)S(C)(=O)=O | 2 | -6 | 1[16.7 µM] | 1 | x | x
CC(C)NC(=O)N(C)C[C@H]1Oc2c(NS(=O)(=O)c3cn(C)cn3)cccc2C(=O)N([C@H](C)CO)C[C@H]1C | -4 | -2 | 36[16.7 µM] | 2 | x | x
C[C@@H]1CN([C@@H](C)CO)C(=O)Cc2cc(NS(=O)(=O)c3ccccc3)ccc2O[C@H]1CN(C)C(=O)Nc1ccc(C(F)(F)F)cc1 | -3 | 1 | 3[16.7 µM] | -4 | x | x
COc1ccccc1N=c1oc2c(OC)cccc2cc1C(=O)NCc1ccco1 | 0 | x | x | 52* | x | 66
CN1c2ccc(-c3ccc(F)cc3)cc2[C@@H]2[C@@H](CCN2C(=O)C2CCOCC2)[C@@H]1CO | 81* | -2 | x | -2 | x | x
Cc1noc(C)c1S(=O)(=O)Nc1cccc2c1O[C@@H](CN(C)C)[C@@H](C)CN([C@H](C)CO)C2=O | 1 | 1 | x | -4 | x | x
O=C(NCc1cccs1)c1ccc(N2CCCCC2)nc1 | 0 | x | -50 | 81* | x | 71
N/C(=N\OC(=O)c1ccc(Cl)cc1)c1ccc(Cl)cc1 | 0 | x | x | 10 | -1 | 96*
O=C(Nc1cccc(Cl)c1)N[C@@H]1CC[C@@H](CCNC(=O)C2CCCCC2)O[C@@H]1CO | 1 | 1 | -20[16.7 µM] | 0 | x | x
CCCNC(=O)N(C)C[C@@H]1Oc2ncc(-c3ccc(OC)cc3)cc2C(=O)N([C@@H](C)CO)C[C@H]1C | -2 | 1 | 23[16.7 µM] | 5 | x | x
CC(=O)c1ccc(S(=O)(=O)Nc2cccc(-c3ccc(N4CCOCC4)nn3)c2)cc1 | -3 | 0 | -21 | 33 | 12 | 58
CN(C)C(=O)c1ccc(-c2ccc([C@@H]3[C@H](CO)N4CCCCN(C(=O)C5CCC5)C[C@@H]34)cc2)cc1 | 0 | -3 | x | x | x | x
O=C(CCl)N=c1sccn1Cc1ccccc1Cl | 0 | 0 | 134* | x | 6 | -24
COC(=O)CNC(=O)Cn1nc(C)c([N+](=O)[O-])c1C | x | 2 | 12 | x | 38* | -11
CCCNC(=O)C[C@H]1CC[C@H]2[C@@H](COC[C@@H](O)CN2CC2CCCCC2)O1 | 1 | -1 | x | -2 | x | x
O=C(NCc1ccco1)Nc1c(Cl)cc(Cl)cc1Cl | x | -1 | 16 | x | -1 | x
C[C@H](O)C#Cc1ccc2c(c1)O[C@H](CN(C)CC1CC1)[C@H](C)CN([C@H](C)CO)S2(=O)=O | x | x | 1[16.7 µM] | 7 | x | x
C/C=C/c1ccc([C@@H]2[C@@H](CO)N(C(=O)C3CCCC3)C23CN(C(=O)NC(C)C)C3)cc1 | x | -3 | -9[16.7 µM] | x | x | x
CC12CCC(C(=O)Nc3nc4ccc(Br)cc4s3)(OC1=O)C2(C)C (stereo unspecified) | x | -7 | 11 | x | 53* | 44
CCCc1cc(=O)oc2c(CN(CC)CC)c(O)c(Cl)cc12 | 0 | 189* | 6 | x | -1 | 12
CC(=O)Nc1cccc(-c2csc(C(O)c3ccccc3)n2)c1 (stereo unspecified) | -2 | -1 | 7 | 49* | -1 | x
SMILES | Cneo AK release | ERAP1 inh | HIV Env fusion | esBAF inh | Wnt bcat act | MITF TRPM1 HTS
Cc1ccccc1/C(N)=N/OC(=O)c1cccs1 | x | x | -7 | x | 25 | 17
CCCCOc1ncnc2c1[nH]c1ccc(C)cc12 | -3 | 1 | -75 | x | 43* | x
CC(C)(C)C(=O)Nc1cc2nn(-c3ccccc3)nc2cc1Cl | -1 | x | i | -78 | x | -84
C[C@H]1CCCCO[C@H](CN(C)Cc2ccc(Cl)c(Cl)c2)[C@@H](C)CN([C@@H](C)CO)C(=O)c2cc(NC(=O)Nc3ccc(F)cc3)ccc2O1 | -4 | 5 | 72*[16.7 µM] | -12 | x | x
COc1ccc(-c2csc3ncnc(N4CCN(S(=O)(=O)c5ccc(C)cc5)CC4)c23)cc1 | x | 0 | 63* | 0 | -3 | -2
CCCCOc1ccc(C(=O)N=c2sccn2C)cc1OC | 0 | 3 | -65 | 57* | 37* | u
CCOC(=O)c1c[nH]n(-c2ccc(C)cc2)c1=O | 1 | 0 | 0 | 52* | 5 | 15
CC(=O)Nc1ccc(N=Nc2ccccc2)cc1[N+](=O)[O-] | 1 | -2 | -10 | 56* | -1 | x

Screening data from PubChem.
